# From ChEMBL document CHEMBL3425486, “Lathyrol diterpenes as modulators of P-glycoprotein dependent multidrug resistance: structure-activity relationship studies on Euphorbia factor L3 derivatives” (J Med Chem, 2015)
# Columns and labels:
# NCI/ADR-RES = experiment: Inhibition of P-gp in human MCF7/ADR cells assessed as reversal of multidrug resistance at 10 uM by measuring ratio of EC50(adriamycin)/EC50(adriamycin + compound) after 48 hrs by SRB colorimetric assay; type: cell-based
# [1] = Cytotoxicity against human MCF7/ADR cells assessed as reduction in cell viability after 48 hrs by SRB colorimetric assay; type: functional, cell-based; details: NCI/ADR-RES
# How it was run: (§1)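 MCF-7 from ATCC and its stepwise ADR-selected resistant subline, grown in RPMI-1640 with 10% FBS and penicillin/streptomycin at 37 °C, 5% CO2. 1 × 10^4 cells/well exposed to graded compound concentrations for 48 h. Cells fixed with 10% TCA, stained with 0.4% SRB in 1% acetic acid, dye extracted with 10 mM Tris base, OD read at 490 nm. Taxol positive control.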
# [2] = target: ATP-dependent translocase ABCB1 (Homo sapiens, UniProt P08183); experiment: Inhibition of P-gp in human MCF7/ADR cells assessed as reversal of multidrug resistance by measuring relative enhancement intensity for adriamycin-induced cytotoxicity at 10 uM after 48 hrs by SRB colorimetric assay; type: cell-based; design: scale not given: the % may be the effect or the level left; details: nci/adr-res
# Chain of ATP-dependent translocase ABCB1 (P08183 whole entry): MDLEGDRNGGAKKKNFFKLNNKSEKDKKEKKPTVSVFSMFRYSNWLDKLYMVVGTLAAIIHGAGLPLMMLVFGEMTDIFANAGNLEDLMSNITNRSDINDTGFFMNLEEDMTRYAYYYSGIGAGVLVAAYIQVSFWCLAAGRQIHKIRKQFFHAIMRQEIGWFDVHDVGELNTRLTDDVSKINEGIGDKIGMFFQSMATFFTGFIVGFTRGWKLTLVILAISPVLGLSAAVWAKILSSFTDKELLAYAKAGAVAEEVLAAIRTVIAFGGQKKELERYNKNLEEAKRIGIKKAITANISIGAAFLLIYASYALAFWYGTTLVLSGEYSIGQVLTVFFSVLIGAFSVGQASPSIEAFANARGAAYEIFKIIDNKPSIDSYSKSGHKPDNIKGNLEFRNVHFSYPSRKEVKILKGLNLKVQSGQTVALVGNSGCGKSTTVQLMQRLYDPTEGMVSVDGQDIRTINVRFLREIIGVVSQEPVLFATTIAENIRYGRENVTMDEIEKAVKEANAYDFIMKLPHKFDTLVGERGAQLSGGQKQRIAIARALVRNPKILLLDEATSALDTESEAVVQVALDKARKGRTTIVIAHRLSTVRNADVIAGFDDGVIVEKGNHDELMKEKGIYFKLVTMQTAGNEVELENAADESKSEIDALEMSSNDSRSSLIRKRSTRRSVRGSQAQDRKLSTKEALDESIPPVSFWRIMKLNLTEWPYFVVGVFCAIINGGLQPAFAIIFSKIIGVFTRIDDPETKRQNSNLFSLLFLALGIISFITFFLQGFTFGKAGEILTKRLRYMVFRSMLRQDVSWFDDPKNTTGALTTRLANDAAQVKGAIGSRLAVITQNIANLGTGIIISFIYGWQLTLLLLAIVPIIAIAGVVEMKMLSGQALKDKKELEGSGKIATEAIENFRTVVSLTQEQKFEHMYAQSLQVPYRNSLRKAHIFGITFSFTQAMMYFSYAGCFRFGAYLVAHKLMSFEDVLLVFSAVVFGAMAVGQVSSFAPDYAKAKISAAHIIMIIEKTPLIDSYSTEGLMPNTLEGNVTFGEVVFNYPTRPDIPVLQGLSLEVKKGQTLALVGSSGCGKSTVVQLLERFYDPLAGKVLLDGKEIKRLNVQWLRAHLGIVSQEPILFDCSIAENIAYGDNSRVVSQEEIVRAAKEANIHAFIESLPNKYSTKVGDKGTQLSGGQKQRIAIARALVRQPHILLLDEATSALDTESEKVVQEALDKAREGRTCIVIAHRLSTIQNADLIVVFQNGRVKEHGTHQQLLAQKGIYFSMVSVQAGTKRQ
# MCF7 = experiment: Cytotoxicity against human MCF7 cells assessed as reduction in cell viability after 48 hrs by SRB colorimetric assay; type: functional, cell-based; details: MCF7, 48 h; how it was run: as §1
# [3] = Inhibition of P-gp in human MCF7/ADR cells assessed as reversal of multidrug resistance at 10 uM by measuring EC50 for adriamycin-induced cytotoxicity after 48 hrs by SRB colorimetric assay; details: nci/adr-res
smiles,measurement,setting,value
C=C1CC[C@H]2[C@@H]([C@@H]3O[C@]4(C[C@H](C)[C@H](OC(=O)CCCCC)[C@@H]4[C@H]1OC(=O)CCCCC)C(=O)[C@H]3C)C2(C)C,Ratio EC50,NCI/ADR-RES,7
same,IC50,[1],> 100 µM
same,Activity,[2],6.8%
same,IC50,MCF7,48.1 µM
C=C1CC[C@H]2[C@@H]([C@@H]3O[C@]4(C[C@H](C)[C@H](OC(=O)CCc5ccccc5)[C@@H]4[C@H]1OC(=O)CCc1ccccc1)C(=O)[C@H]3C)C2(C)C,Ratio EC50,NCI/ADR-RES,1.2
same,IC50,[1],> 100 µM
same,Activity,[2],6.9%
same,IC50,MCF7,46.8 µM
C=C1CC[C@H]2[C@@H]([C@@H]3O[C@]4(C[C@H](C)[C@H](OC(=O)Cc5ccccc5)[C@@H]4[C@H]1OC(=O)Cc1ccccc1)C(=O)[C@@H]3C)C2(C)C,Ratio EC50,NCI/ADR-RES,1.6
same,IC50,[1],55 µM
same,Activity,[2],4%
same,IC50,MCF7,28.5 µM
C=C1CC[C@H]2[C@@H](/C=C(\C)C(=O)[C@@]3(O)C[C@H](C)[C@H](OC(=O)c4ccccc4)[C@@H]3[C@H]1OC(=O)Cc1cccc3ccccc13)C2(C)C,Ratio EC50,NCI/ADR-RES,4
same,IC50,[1],> 100 µM
same,Activity,[2],11.1%
same,IC50,MCF7,4.16 µM
C=C1CC[C@H]2[C@@H]([C@@H]3O[C@]4(C[C@H](C)[C@H](OC(=O)Cc5cccc6ccccc56)[C@@H]4[C@H]1OC(=O)Cc1cccc4ccccc14)C(=O)[C@H]3C)C2(C)C,Ratio EC50,NCI/ADR-RES,1.4
same,IC50,[1],> 100 µM
same,Activity,[2],10.4%
same,IC50,MCF7,84.9 µM
C=C1CC[C@H]2[C@@H](/C=C(\C)C(=O)[C@@]3(O)C[C@H](C)[C@H](O)[C@@H]3[C@H]1OC(=O)CCCCC)C2(C)C,Ratio EC50,NCI/ADR-RES,3
same,IC50,[1],46.1 µM
same,Activity,[2],9.1%
same,IC50,MCF7,18.1 µM
same,EC50,[3],11.45 µM
C=C1CC[C@H]2[C@@H](/C=C(\C)C(=O)[C@@]3(O)C[C@H](C)[C@H](O)[C@@H]3[C@H]1OC(=O)CC)C2(C)C,Ratio EC50,NCI/ADR-RES,2.3
same,IC50,[1],53.5 µM
same,Activity,[2],11.3%
same,IC50,MCF7,32.1 µM
C=C1CC[C@H]2[C@@H]([C@@H]3O[C@]4(C[C@H](C)[C@H](OC(=O)c5ccccc5)[C@@H]4[C@H]1OC(=O)c1ccccc1)C(=O)[C@@H]3C)C2(C)C,Ratio EC50,NCI/ADR-RES,3.2
same,IC50,[1],> 100 µM
same,Activity,[2],6.8%
same,IC50,MCF7,25.2 µM
C=C1CC[C@H]2[C@@H](/C=C(\C)C(=O)[C@@]3(O)C[C@H](C)[C@H](O)[C@@H]3[C@H]1OC(=O)CCc1ccccc1)C2(C)C,Ratio EC50,NCI/ADR-RES,3.5
same,IC50,[1],23.4 µM
same,Activity,[2],11.6%
same,IC50,MCF7,11 µM
C=C1CC[C@H]2[C@@H](/C=C(\C)C(=O)[C@@]3(O)C[C@H](C)[C@H](OC(C)=O)[C@@H]3[C@H]1OC(C)=O)C2(C)C,Ratio EC50,NCI/ADR-RES,4.1
same,IC50,[1],41 µM
same,Activity,[2],4.7%
same,IC50,MCF7,21.6 µM
C=C1CC[C@H]2[C@@H]([C@@H]3O[C@]4(C[C@H](C)[C@H](OC(=O)CCC)[C@@H]4[C@H]1OC(=O)CCC)C(=O)[C@H]3C)C2(C)C,Ratio EC50,NCI/ADR-RES,3
same,IC50,[1],> 100 µM
same,Activity,[2],7.7%
same,IC50,MCF7,19.1 µM
C=C1CC[C@H]2[C@@H]([C@@H]3O[C@]4(C[C@H](C)[C@H](OC(=O)CCc5ccccc5)[C@@H]4[C@H]1OC(=O)CCc1ccccc1)C(=O)[C@@H]3C)C2(C)C,Ratio EC50,NCI/ADR-RES,1.6
same,IC50,[1],40.1 µM
same,Activity,[2],8.3%
same,IC50,MCF7,14.2 µM
C=C1CC[C@H]2[C@@H]([C@@H]3O[C@]4(C[C@H](C)[C@H](OC(=O)/C=C/c5ccccc5)[C@@H]4[C@H]1OC(=O)/C=C/c1ccccc1)C(=O)[C@H]3C)C2(C)C,Ratio EC50,NCI/ADR-RES,3.6
same,IC50,[1],> 100 µM
same,Activity,[2],2.1%
same,IC50,MCF7,64.2 µM
same,EC50,[3],9.68 µM
C=C1CC[C@H]2[C@@H](/C=C(\C)C(=O)[C@@]3(O)C[C@H](C)[C@H](OC(=O)CC)[C@@H]3[C@H]1OC(=O)c1ccccc1)C2(C)C,Ratio EC50,NCI/ADR-RES,8.2
same,IC50,[1],63.3 µM
same,Activity,[2],12.1%
same,IC50,MCF7,8.47 µM
same,EC50,[3],4.22 µM
C=C1CC[C@H]2[C@@H](/C=C(\C)C(=O)[C@@]3(O)C[C@H](C)[C@H](O)[C@@H]3[C@H]1OC(=O)CCCC)C2(C)C,Ratio EC50,NCI/ADR-RES,0.8
same,IC50,[1],57.9 µM
same,Activity,[2],0.1%
same,IC50,MCF7,13.1 µM
C=C1CC[C@H]2[C@@H](/C=C(\C)C(=O)[C@@]3(O)C[C@H](C)[C@H](O)[C@@H]3[C@H]1OC(C)=O)C2(C)C,Ratio EC50,NCI/ADR-RES,1.9
same,IC50,[1],80.7 µM
same,Activity,[2],7.1%
same,IC50,MCF7,26.6 µM
C=C1CC[C@H]2[C@@H](/C=C(\C)C(=O)[C@@]3(O)C[C@H](C)[C@H](O)[C@@H]3[C@H]1OC(=O)CC(C)C)C2(C)C,Ratio EC50,NCI/ADR-RES,4.1
same,IC50,[1],60.8 µM
same,Activity,[2],4.7%
same,IC50,MCF7,14.8 µM
C=C1CC[C@H]2[C@@H]([C@@H]3O[C@]4(C[C@H](C)[C@H](OC(=O)Cc5ccccc5)[C@@H]4[C@H]1OC(=O)Cc1ccccc1)C(=O)[C@H]3C)C2(C)C,Ratio EC50,NCI/ADR-RES,2.1
same,IC50,[1],> 100 µM
same,Activity,[2],11.6%
same,IC50,MCF7,28.5 µM
C=C1CC[C@H]2[C@@H](/C=C(\C)C(=O)[C@@]3(O)C[C@H](C)[C@H](OC(=O)CC)[C@@H]3[C@H]1OC(=O)CC)C2(C)C,Ratio EC50,NCI/ADR-RES,2.8
same,IC50,[1],45 µM
same,Activity,[2],4.6%
same,IC50,MCF7,18.6 µM
C=C1CC[C@H]2[C@@H](/C=C(\C)C(=O)[C@@]3(O)C[C@H](C)[C@H](OC(=O)Cc4cccc5ccccc45)[C@@H]3[C@H]1OC(=O)Cc1cccc3ccccc13)C2(C)C,Ratio EC50,NCI/ADR-RES,1.4
same,IC50,[1],> 100 µM
same,Activity,[2],10.1%
same,IC50,MCF7,13.4 µM
C=C1CC[C@H]2[C@@H](/C=C(\C)C(=O)[C@@]3(O)C[C@H](C)[C@H](O)[C@@H]3[C@H]1O)C2(C)C,Ratio EC50,NCI/ADR-RES,3
same,IC50,[1],59.6 µM
same,Activity,[2],7.3%
same,IC50,MCF7,34 µM
C=C1CC[C@H]2[C@@H](/C=C(\C)C(=O)[C@@]3(O)C[C@H](C)[C@H](OC(=O)CCc4ccccc4)[C@@H]3[C@H]1OC(=O)CCc1ccccc1)C2(C)C,Ratio EC50,NCI/ADR-RES,1.3
same,IC50,[1],> 100 µM
same,Activity,[2],6%
same,IC50,MCF7,28.7 µM
C=C1CC[C@H]2[C@@H]([C@@H]3O[C@]4(C[C@H](C)[C@H](OC(=O)c5ccccc5)[C@@H]4[C@H]1OC(=O)c1ccccc1)C(=O)[C@H]3C)C2(C)C,Ratio EC50,NCI/ADR-RES,1.7
same,IC50,[1],> 100 µM
same,Activity,[2],4.3%
same,IC50,MCF7,34.9 µM
same,EC50,[3],20.49 µM
C=C1CC[C@H]2[C@@H](/C=C(\C)C(=O)[C@@]3(O)C[C@H](C)[C@H](O)[C@@H]3[C@H]1OC(=O)/C=C/c1ccccc1)C2(C)C,Ratio EC50,NCI/ADR-RES,2.7
same,IC50,[1],58.8 µM
same,Activity,[2],9.1%
same,IC50,MCF7,8.24 µM
C=C1CC[C@H]2[C@@H](/C=C(\C)C(=O)[C@@]3(O)C[C@H](C)[C@H](O)[C@@H]3[C@H]1OC(=O)c1cccnc1)C2(C)C,Ratio EC50,NCI/ADR-RES,2.3
same,IC50,[1],19.3 µM
same,Activity,[2],10.3%
same,IC50,MCF7,17.3 µM
C=C1CC[C@H]2[C@@H](/C=C(\C)C(=O)[C@@]3(O)C[C@H](C)[C@H](OC(=O)CC)[C@@H]3[C@H]1OC(=O)Cc1ccccc1)C2(C)C,Ratio EC50,NCI/ADR-RES,8.1
same,IC50,[1],76 µM
same,Activity,[2],9.3%
same,IC50,MCF7,9.57 µM
C=C1CC[C@H]2[C@@H](/C=C(\C)C(=O)[C@@]3(O)C[C@H](C)[C@H](OC(=O)CCC)[C@@H]3[C@H]1OC(=O)CCC)C2(C)C,Ratio EC50,NCI/ADR-RES,2.4
same,IC50,[1],50.9 µM
same,Activity,[2],4%
same,IC50,MCF7,18.5 µM
same,EC50,[3],14.49 µM
C=C1CC[C@H]2[C@@H](/C=C(\C)C(=O)[C@@]3(O)C[C@H](C)[C@H](OC(=O)/C=C/c4ccccc4)[C@@H]3[C@H]1OC(=O)c1ccccc1)C2(C)C,Ratio EC50,NCI/ADR-RES,9.8
same,IC50,[1],42.1 µM
same,Activity,[2],12.1%
same,IC50,MCF7,14.2 µM
C=C1CC[C@H]2[C@@H](/C=C(\C)C(=O)[C@@]3(O)C[C@H](C)[C@H](O)[C@@H]3[C@H]1OC(=O)c1ccccc1)C2(C)C,Ratio EC50,NCI/ADR-RES,1.5
same,IC50,[1],55.3 µM
same,Activity,[2],7.5%
same,IC50,MCF7,11.6 µM
C=C1CC[C@H]2[C@@H](/C=C(\C)C(=O)[C@@]3(O)C[C@H](C)[C@H](O)[C@@H]3[C@H]1OC(=O)Cc1ccccc1)C2(C)C,Ratio EC50,NCI/ADR-RES,7.4
same,IC50,[1],42.9 µM
same,Activity,[2],9.6%
same,IC50,MCF7,14.8 µM
C=C1CC[C@H]2[C@@H](/C=C(\C)C(=O)[C@@]3(O)C[C@H](C)[C@H](O)[C@@H]3[C@H]1OC(=O)C(C)C)C2(C)C,Ratio EC50,NCI/ADR-RES,3.2
same,IC50,[1],66.3 µM
same,Activity,[2],10.1%
same,IC50,MCF7,17 µM
C=C1CCC(=C(C)C)[C@H]2C[C@@H](C)C(=O)[C@@]3(C[C@H](C)[C@H](OC(C)=O)[C@@H]3[C@H]1OC(C)=O)O2,Ratio EC50,NCI/ADR-RES,1.9
same,IC50,[1],65.2 µM
same,Activity,[2],2.4%
same,IC50,MCF7,45.8 µM
C=C1CC[C@H]2[C@@H](/C=C(\C)C(=O)[C@@]3(O)C[C@H](C)[C@H](OC(=O)Cc4ccccc4)[C@@H]3[C@H]1OC(=O)Cc1ccccc1)C2(C)C,Ratio EC50,NCI/ADR-RES,2.6
same,IC50,[1],36.3 µM
same,Activity,[2],9.5%
same,IC50,MCF7,8.93 µM
